Measured values as given in ChEMBL document CHEMBL4177583, “1-Hydroxypyrido[2,3-d]pyrimidin-2(1H)-ones as novel selective HIV integrase inhibitors obtained via privileged substructure-based compound libraries” (Bioorg Med Chem, 2017).
Active and inactive are the calls of the source. The rule behind the calls is not given here.

Key:
[1] = test system: Human immunodeficiency virus 2; assay: Antiviral activity against HIV2 ROD […] infected in human MT4 cells assessed as inhibition of viral-induced cytopathic effect by MTT assay; assay type: functional, organism-based, ISOLATE ROD
Procedure, shortened: (§1)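 MT-4 cells resuspended at 6×10^5 cells/mL and infected with HIV-1 IIIB or HIV-2 ROD at 100-300 CCID50. Compounds tested as serial five-fold dilutions in triplicate wells. Viability read by MTT reduction at 540 and 690 nm after 5 days. Median OD of two or three wells used. EC50 is the concentration giving 50% protection from viral cytopathicity.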

MT4 = assay: (§2) Cytotoxic activity against mock-infected human MT4 cellls assessed as reduction in cell viability by MTT assay; assay type: cell-based; details: mt4
Procedure, shortened: (§3)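 Mock-infected MT-4 cells (6×10^5 cells/mL) run in parallel with infected wells. Compounds tested as serial five-fold dilutions in triplicate. Viability read by MTT at 540/690 nm after 5 days, using the median OD of two or three wells. CC50 is the concentration reducing mock-infected cell viability by 50%. '>' marks the highest concentration tested that was non-cytotoxic.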

[2] = test system: Human immunodeficiency virus 1; assay: Antiviral activity against HIV1 3B infected in human MT4 cells assessed as inhibition of viral-induced cytopathic effect by MTT assay; assay type: functional, organism-based; procedure, shortened: as §1
[3] = as §2; assay type: cell-based; details: mock-infected MT4 cells; procedure, shortened: as §3
[4] = Selectivity index, ratio of CC50 for cytotoxic activity against mock-infected human MT4 cells to EC50 for antiviral activity against HIV1 3B infected in human MT4 cells; assay type: toxicity, cell-based; details: mock-infected (CC50) and HIV1 3B infected (EC50)
Procedure, shortened: (§4)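 SI calculated as CC50 (mock-infected MT-4, MTT, 5 days) divided by EC50 against HIV-1 IIIB or HIV-2 ROD in MT-4 cells measured in the same MTT cytoprotection assay.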

[5] = Selectivity index, ratio of CC50 for cytotoxic activity against mock-infected human MT4 cells to EC50 for antiviral activity against HIV2 ROD […] infected in human MT4 cells; assay type: toxicity, cell-based; details: mock-infected (CC50) and HIV2 ROD infected (EC50); procedure, shortened: as §4
[6] = molecular target: Human immunodeficiency virus type 1 reverse transcriptase (Human immunodeficiency virus 1) (UniProt Q72547); assay: Inhibition of RNase H inhibition activity of HIV-1 BH10 reverse transcriptase expressed in Escherichia coli at 100 uM pre-incubated for 5 mins before [32P]-labeled template primer 31Trna/21P addition by polyacrylamide gel electrophoresis method
Procedure, shortened: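 Recombinant WT HIV-1 BH10 RT (20-40 nM) preincubated with compound for 5 min at 37°C. Buffer: 50 mM Tris-HCl pH 8.0, 50 mM NaCl, 5 mM MgCl2, 5% DMSO. Reactions started with 25 nM 5'-[32P]-labeled 31Trna/21P template-primer. Sampled from 0 to 4 min at 37°C, quenched with EDTA/formamide, and resolved by denaturing PAGE.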

[7] = Human immunodeficiency virus 2, ISOLATE ROD, MT4
[8] = Human immunodeficiency virus 1, 3B, MT4

Row | Structure (SMILES) | EC50 [1] | CC50 (MT4) | EC50 [2] | EC50 [1, 7] | CC50 [3] | selectivity ratio [4] | EC50 [2, 8] | selectivity ratio [5] | inhibition [6]
1 | Cc1nnc(C(=O)NC(C)(C)c2nc(C(=O)NCc3ccc(F)cc3)c(O)c(=O)n2C)o1 [RALTEGRAVIR POTASSIUM] | 0.016 µM | > 51.8 µM | 0.0077 µM | – | – | – | – | – | –
2 | O=c1c2cc(Br)ccc2n(Cc2cn(Cc3ccc(Cl)cc3)nn2)c(=O)n1O | – | – | – | > 24.1 µM | 24.1 µM | < 1 | > 24.1 µM | < 1 | –
3 | Cc1ccccc1Cn1cc(Cn2c(=O)n(O)c(=O)c3cc(Br)ccc32)nn1 | – | – | – | > 17.8 µM | 17.8 µM | < 1 | > 17.8 µM | < 1 | –
4 | O=c1c2cc(Br)ccc2n(Cc2cn(Cc3cccc(F)c3)nn2)c(=O)n1O | – | – | – | > 24.9 µM | 24.9 µM | < 1 | > 24.9 µM | < 1 | –
5 | O=c1nc(Nc2cccc(-c3cn(CCCc4ccccc4)nn3)c2)c2cccnc2n1O | – | – | – | > 239 µM | 239 µM | 9 | 26.1 µM | < 1 | –
6 | O=c1nc(Nc2cccc(-c3cn(CCc4ccccc4)nn3)c2)c2cccnc2n1O | – | – | – | 14.6 µM | > 294 µM | > 31 | 9.5 µM | > 20 | –
7 | O=C(Cn1cc(-c2cccc(Nc3nc(=O)n(O)c4ncccc34)c2)nn1)Nc1ccccc1 | – | – | – | > 275 µM | > 275 µM | > 10 | 26.8 µM | 1 | –
8 | O=c1nc(Nc2ccccc2-c2cn(Cc3ccc(F)cc3)nn2)c2cccnc2n1O | – | – | – | > 2.7 µM | 2.7 µM | < 1 | > 2.7 µM | < 1 | –
9 | O=c1nc(Nc2cccc(-c3cn(-c4cccc5ccccc45)nn3)c2)c2cccnc2n1O | – | – | – | 69.4 µM | > 279 µM | > 10 | 27.1 µM | > 4 | –
10 | O=C(Cn1cc(-c2cccc(Nc3nc(=O)n(O)c4ncccc34)c2)nn1)Nc1ccc(F)cc1 | – | – | – | > 265 µM | > 265 µM | > 1 | 232 µM | 1 | –
11 | Cc1cccc(Cn2cc(Cn3c(=O)n(O)c(=O)c4cc(Br)ccc43)nn2)c1 | – | – | – | > 24 µM | 24 µM | < 1 | > 24 µM | < 1 | –
12 | COc1cc2c(cc1Cc1cccc(Cl)c1F)c(=O)c(C(=O)O)cn2[C@H](CO)C(C)C | – | – | – | 0.0038 µM | 6.3 µM | – | 0.0023 µM | – | –
13 | O=c1c2cc(Br)ccc2n(Cc2cn(Cc3ccccc3Cl)nn2)c(=O)n1O | – | – | – | > 22.3 µM | 22.3 µM | < 1 | > 22.3 µM | < 1 | –
14 | Cc1ccc(Cn2cc(-c3ccccc3Nc3nc(=O)n(O)c4ncccc34)nn2)cc1 | – | – | – | > 1.1 µM | 1.1 µM | < 1 | > 1.1 µM | < 1 | –
15 | O=C(Cn1cc(-c2cccc(Nc3nc(=O)n(O)c4ncccc34)c2)nn1)c1ccc(F)cc1 | – | – | – | > 273 µM | > 273 µM | > 91 | 3 µM | 1 | –
16 | O=c1c2cc(Br)ccc2n(Cc2cn(Cc3ccccc3)nn2)c(=O)n1O | – | – | – | > 23.7 µM | 23.7 µM | < 1 | > 23.7 µM | < 1 | –
17 | O=c1c2cc(Br)ccc2n(Cc2cn(Cc3ccc(Br)cc3)nn2)c(=O)n1O | – | – | – | > 21.8 µM | 21.8 µM | < 1 | > 21.8 µM | < 1 | –
18 | Cc1nnc(C(=O)NC(C)(C)c2nc(C(=O)NCc3ccc(F)cc3)c(O)c(=O)n2C)o1 | – | – | – | 0.011 µM | > 55.8 µM | – | 0.0078 µM | – | –
19 | O=c1c2cc(Br)ccc2n(Cc2cn(Cc3ccc([N+](=O)[O-])cc3)nn2)c(=O)n1O | – | – | – | > 22.4 µM | 22.4 µM | < 1 | > 22.4 µM | < 1 | –
20 | O=c1c2cc(Br)ccc2n(Cc2cn(Cc3ccc(F)cc3)nn2)c(=O)n1O | – | – | – | > 25.1 µM | 25.1 µM | < 1 | > 25.1 µM | < 1 | Active
21 | O=c1nc(Nc2cccc(-c3cn(Cc4ccc(F)cc4)nn3)c2)c2cccnc2n1O | – | – | – | 2.82 µM | > 291 µM | > 318 | 0.92 µM | > 103 | –
22 | O=c1c2cc(Br)ccc2n(Cc2cn(Cc3ccc(F)c(F)c3)nn2)c(=O)n1O | – | – | – | > 24.7 µM | 24.7 µM | < 1 | > 24.7 µM | < 1 | –
23 | O=C(Cn1cc(-c2cccc(Nc3nc(=O)n(O)c4ncccc34)c2)nn1)Nc1ccc(C(F)(F)F)cc1 | – | – | – | > 239 µM | > 239 µM | 1 | > 239 µM | 1 | –
